Legend:
[1] = tested on: Spleen; assay: Drug uptake in mouse spleen pretreated with unlabelled compound for 1 hr followed by radiolabeled compound treatment measured after 20 mins by PET image analysis; assay type: ADME, tissue-based; conditions: in vivo
Summary of the method: (§1)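 Mice received a 200 mg/kg predose of unlabelled compound 1 h before [11C]-tracer injection. Tissue radioactivity was read 20 min after the tracer and given as % injected dose/gram, mean ± SD of three animals.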

[2] = tested on: Lung; assay: Drug uptake in mouse lung pretreated with unlabelled compound for 1 hr followed by radiolabeled compound treatment measured after 20 mins by PET image analysis; assay type: ADME, tissue-based; conditions: in vivo; summary of the method: as §1
[3] = Drug uptake in iv dosed baboon heart measured over 90 mins by PET image analysis; assay type: ADME, organism-based; conditions: papio anubis, in vivo, 1.5 h
Summary of the method: (§2)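 Dynamic PET scan of baboons over 90 min after i.v. [11C]-labelled radiotracer. Peripheral organ time-activity curves were derived from regions of interest drawn manually on the images.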

[4] = Drug uptake in iv dosed baboon lung measured over 90 mins by PET image analysis; assay type: ADME, organism-based; conditions: papio anubis, in vivo, 1.5 h; summary of the method: as §2
[5] = Drug uptake in iv dosed baboon blood measured over 90 mins by PET image analysis; assay type: ADME, organism-based; conditions: papio anubis, in vivo, 1.5 h; summary of the method: as §2
[6] = Drug uptake in iv dosed baboon liver measured over 90 mins by PET image analysis; assay type: ADME, organism-based; conditions: papio anubis, in vivo, 1.5 h; summary of the method: as §2
[7] = Drug uptake in iv dosed baboon kidney measured over 90 mins by PET image analysis; assay type: ADME, organism-based; conditions: papio anubis, in vivo, 1.5 h; summary of the method: as §2
[8] = Drug uptake in iv dosed baboon spleen measured over 90 mins by PET image analysis; assay type: ADME, organism-based; conditions: papio anubis, in vivo, 1.5 h; summary of the method: as §2
[9] = Drug uptake in iv dosed baboon gallbladder measured over 90 to 120 mins by PET image analysis; assay type: ADME, organism-based, Gall bladder; conditions: papio anubis, in vivo
[10] = tested on: Brain; assay: Drug uptake in iv dosed baboon brain measured over 15 to 90 mins by PET image analysis; assay type: ADME, organism-based; conditions: papio anubis, in vivo
Summary of the method: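 Baboon PET after i.v. radiolabelled drug, with images acquired for 90 min. Dose-corrected coronal images were summed over 15–90 min. Time-activity curves came from manually drawn regions of interest.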

[11] = tested on: Spleen; assay: Drug uptake in mouse spleen measured at 20 mins; assay type: ADME, tissue-based; conditions: in vivo
Summary of the method: (§3)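 Healthy mice were injected with [11C]-labelled tracer. Tissue radioactivity was measured at 20, 40 and 60 min post-injection and expressed as % injected dose/gram. Values are mean ± SD of three animals.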

[12] = tested on: Spleen; assay: Drug uptake in mouse spleen measured at 40 mins; assay type: ADME, tissue-based; conditions: in vivo; summary of the method: as §3
[13] = tested on: Spleen; assay: Drug uptake in mouse spleen measured at 60 mins; assay type: ADME, tissue-based; conditions: in vivo, 1 h; summary of the method: as §3
[14] = tested on: Kidney; assay: Drug uptake in mouse kidney measured at 20 mins; assay type: ADME, tissue-based; conditions: in vivo; summary of the method: as §3
[15] = tested on: Kidney; assay: Drug uptake in mouse kidney measured at 40 mins; assay type: ADME, tissue-based; conditions: in vivo; summary of the method: as §3
[16] = tested on: Kidney; assay: Drug uptake in mouse kidney measured at 60 mins; assay type: ADME, tissue-based; conditions: in vivo, 1 h; summary of the method: as §3
[17] = tested on: Liver; assay: Drug uptake in mouse liver measured at 40 mins; assay type: ADME, tissue-based; conditions: in vivo; summary of the method: as §3
[18] = tested on: Liver; assay: Drug uptake in mouse liver measured at 60 mins; assay type: ADME, tissue-based; conditions: in vivo, 1 h; summary of the method: as §3
[19] = tested on: Lung; assay: Drug uptake in mouse lung measured at 20 mins; assay type: ADME, tissue-based; conditions: in vivo; summary of the method: as §3
[20] = tested on: Lung; assay: Drug uptake in mouse lung measured at 40 mins; assay type: ADME, tissue-based; conditions: in vivo; summary of the method: as §3
[21] = tested on: Lung; assay: Drug uptake in mouse lung measured at 60 mins; assay type: ADME, tissue-based; conditions: in vivo, 1 h; summary of the method: as §3
[22] = tested on: Blood; assay: Drug uptake in mouse blood measured at 20 mins; assay type: ADME, tissue-based; summary of the method: as §3
[23] = tested on: Blood; assay: Drug uptake in mouse blood measured at 40 mins; assay type: ADME, tissue-based; summary of the method: as §3
[24] = tested on: Blood; assay: Drug uptake in mouse blood measured at 60 mins; assay type: ADME, tissue-based; conditions: 1 h; summary of the method: as §3
[25] = tested on: Mycobacterium tuberculosis; assay: Binding affinity to Mycobacterium tuberculosis InhA:NAD+ complex expressed in Escherichia coli BL21(DE3)pLysS assessed as residence time
[26] = Octanol-phosphate buffer partition coefficient, log D of the compound at pH 7.4; assay type: physicochemical; conditions: octanol/water
Summary of the method: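 Partitioning between octanol and pH 7.4 phosphate buffer, with the carbon-11 radiolabel used to report drug concentration in each phase.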

[27] = Plasma protein binding in baboon after 10 mins; assay type: ADME, cell-free; conditions: papio anubis
[28] = tested on: Mycobacterium tuberculosis; assay: Binding affinity to Mycobacterium tuberculosis InhA assessed as residence time

Q: What does the source list for `CCCCCCc1ccc(Oc2ccccc2[11CH3])c(O)c1`?
A: Drug uptake [1]: Active; Drug uptake [2]: Active; Drug uptake [3]: Not Active; Drug uptake [4]: Not Active; Drug uptake [5]: Not Active; Drug uptake [6]: Active; Drug uptake [7]: Active; Drug uptake [8]: Active; Drug uptake [9]: Active; Drug uptake [10]: Active; Drug uptake [11]: 1.82 %ID/cc; Drug uptake [12]: 0.93 %ID/cc; Drug uptake [13]: 0.21 %ID/cc; Drug uptake [14]: 2.21 %ID/cc; Drug uptake [15]: 1.45 %ID/cc; Drug uptake [16]: 0.31 %ID/cc; Drug uptake [17]: 15.7 %ID/cc; Drug uptake [18]: 14.09 %ID/cc; Drug uptake [19]: 1.36 %ID/cc; Drug uptake [20]: 1.26 %ID/cc; Drug uptake [21]: 1.35 %ID/cc; Drug uptake [22]: 1.7 %ID/cc; Drug uptake [23]: 1.46 %ID/cc; Drug uptake [24]: 0.55 %ID/cc

Q: Which Drug uptake [10] does the source give for `CCCCCCc1ccc(Oc2ccccc2[11C]#N)c(O)c1` here?
A: Active

Q: Which TIME [25] does the source give for `CCCCCCc1ccc(Oc2ccccc2C)c(O)c1` here?
A: 0.4 h

Q: What about the logD [26] of the same molecule?
A: 3.65

Q: What about the PPB [27] of the same molecule?
A: 99.76%

Q: Which TIME [28] does the source give for `NC(=O)C1=CN([C@@H]2O[C@H](COP(=O)(O)OP(=O)(O)OC[C@H]3O[C@@H](n4cnc5c(N)ncnc54)[C@H](O)[C@@H]3O)[C@@H](O)[C@H]2O)C=C[C@@H]1C(=O)c1ccncc1` here?
A: 1 h

Source: ChEMBL document CHEMBL3632514, “Radiolabelling and positron emission tomography of PT70, a time-dependent inhibitor of InhA, the Mycobacterium tuberculosis enoyl-ACP reductase” (Bioorg Med Chem Lett, 2015)
